MLL AF4-AF9 inh: inhibitors of AF4 peptide binding to AF9, primary screen, biochemical, AlphaScreen, biotin-AF4 peptide, FLAG-AF9, single point; 0.47% of 350,000 active; inhibition, % at 10 µM; AID 651704, 2012;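 active means every replicate reaching a set inhibition limit, whatever the replicate mean, cut at about 25% in these data; inconclusive means mean inhibition reaches that limit but some replicates miss it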;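 further: 0% = plate neutral control median and 100% = total signal loss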
E-selectin induc: E-selectin induction in HUVECs, primary screen, imaging, HUVEC, immunofluorescence imaging, single point; P16581; normalized: neutral wells 0, TNF-alpha wells 100; 0.37% of 260,000 active; activation, % at 7.58 µM;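 active means mean E-selectin-positive cell signal at least 10% of the positive control, reached in at least 60% of replicates, without over 20% cell loss; inconclusive means no rule given, readout overlaps actives, possibly toxicity-flagged; inactive means the rest, including those meeting only one limit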
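Read-out: % PE-positive cells | Test system: HUVEC | Doses: One compound dose added by pin transfer | Buffer or medium: EGM-2 over gelatin coat | Signal: Immunofluorescence imaging | Benchmarks: TNF-alpha, DMSO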
RAD54 inh: inhibitors of human RAD54 branch migration, primary screen, biochemical, fluorescence, single point. DNA repair and recombination protein RAD54-like (Homo sapiens), Q92698. RAD54 Holliday junction branch migration, FAM/BHQ fluorescence. inhibition, % at 10.4 µM. 0.14% of 360,000 active. AID 602329, 2012;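 active means mean normalized replicate activity at least 40 and at least half of replicates scoring 40 or more; inconclusive means only one of the two criteria met; inactive means mean below 40 and under half of replicates reaching 40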;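 further: 0% = median of neutral control wells and 100% = median of positive control wells; inhibitors cause a drop in the FAM fluorescence signal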
GSIS activator: GLuc luminescence reporter in INS-1E cells, primary screen for activators of glucose-dependent secretion of insulin; INS-1E GLuc reporter insulin secretion, 2-3 h; activation, % at 16.6 µM; 0.61% of 370,000 active;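 active means lowest replicate activation of at least 40%, so every replicate reaches that level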;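 further: 0% = median of neutral control wells and 100% = median of IBMX positive control wells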
RAD52 inh: RAD52 DNA annealing inhibitors, primary screen, biochemical, FRET, single point, set 2 | DNA repair protein RAD52 homolog (Homo sapiens), P43351 | recombinant RAD52 DNA annealing, FRET fluorescence | inhibition, % at 18.7 µM | 0.46% of 360,000 active | AID 651710, 2012;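 active means every replicate showing at least 50% inhibition; inconclusive means mean inhibition at least 50% but not in every replicate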
Target sequence (P43351 whole entry, looked up): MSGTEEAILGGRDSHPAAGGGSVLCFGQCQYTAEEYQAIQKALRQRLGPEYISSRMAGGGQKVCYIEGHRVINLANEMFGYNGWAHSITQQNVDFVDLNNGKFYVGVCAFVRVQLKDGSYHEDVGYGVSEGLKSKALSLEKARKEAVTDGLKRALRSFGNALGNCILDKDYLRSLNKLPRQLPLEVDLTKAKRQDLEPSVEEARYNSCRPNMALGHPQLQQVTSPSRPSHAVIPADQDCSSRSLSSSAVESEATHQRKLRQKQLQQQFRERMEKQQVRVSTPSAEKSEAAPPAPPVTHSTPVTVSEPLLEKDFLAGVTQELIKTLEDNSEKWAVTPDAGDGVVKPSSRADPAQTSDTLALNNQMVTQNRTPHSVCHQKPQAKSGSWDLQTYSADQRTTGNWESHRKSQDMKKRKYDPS
Ecoli rRNA inh: reduced GFP signal of wild-type E. coli, primary screen, bacterial rRNA inhibitor project, GFP/RFP fluorescence, OD600, single point. E. coli WT GFP vs humanized-ribosome RFP mutants, 24 h; hits give low values; DMSO median 0, no signal -100. GFP signal change (wild-type ribosome), % (no concentration beside the values). 1.6% of 350,000 active. AID 720706, 2013;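 active means significant combined selectivity score with lowered wild-type GFP, culture density cut under 30%, mutant RFP and density less affected; inactive means any of these conditions unmet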
* marks the source's active call; other numbers are inactive results; ? = inconclusive; / = not tested or not shown. An excerpt weighted towards active compounds, which were near 2.6% of everything screened.

SMILES	MLL AF4-AF9 inh	E-selectin induc	RAD54 inh	GSIS activator	RAD52 inh	Ecoli rRNA inh
CCCn1c(=O)c2[nH]cnc2n(-c2ccccc2C)c1=O	-4	0	/	-11	-7	22
COc1cc2[nH]c3c(Cl)ncnc3c2cc1OC	/	1	40	54*	/	/
COc1cccc(NC(=O)CN(C)CC(=O)Nc2ccccc2-c2ccccc2)c1	1	0	-3	-18	-21	-24*
CCCOc1ccc(/C(O)=C2/C(=O)C(=O)N(CCCn3ccnc3)C2c2ccc(C)o2)cc1 (centres undefined)	1	0	/	/	-17	-18*
COCC(=O)Nc1ccc2c(c1)OC[C@H](C)N(Cc1cncnc1)C[C@H](C)[C@H](OC)CN(C)C2=O	/	1	/	-15	/	2
C[C@H](CO)N1C[C@H](C)[C@H](CN(C)C(=O)CCC(F)(F)F)OCCCC[C@H](C)Oc2ccc(NC(=O)c3ccccc3)cc2C1=O	-8	0	0	-9	11	-3
CCCN(C)C[C@H]1OCCCC[C@@H](C)Oc2ccc(NC(=O)Nc3ccc(OC)cc3)cc2C(=O)N([C@@H](C)CO)C[C@H]1C	12	0	-3	-4	53*	3
CCN1CCN(S(=O)(=O)c2ccc(Cl)c(C(=O)N(C)C3CCCCC3)c2)CC1	26*	/	13	/	-134	8
C[C@@H]1CN([C@@H](C)CO)C(=O)c2cc(NS(=O)(=O)c3ccc(Cl)cc3)ccc2O[C@@H](C)CCCCO[C@H]1CN(C)Cc1ccc2c(c1)OCO2	6	/	-7	-31	46	-15
COc1ccc(C(=O)Nc2ccc3c(c2)C(=O)N(C)C[C@@H](OC)[C@H](C)CN[C@@H](C)CO3)cc1	-2	0	-9	-7	6	1
C[C@@H]1CN([C@@H](C)CO)C(=O)Cc2cc(NC(=O)CCCN(C)C)ccc2O[C@H]1CN(C)Cc1ccc(Oc2ccccc2)cc1	39*	/	29	33	91*	2
C[C@H]1CC=CCCNC(=O)[C@H](C)N(C)C(=O)c2ccccc2O1 (mixture of isomers)	/	/	/	-1	/	1
COc1ccc(C(=O)COC(=O)C2CC3CCCC(C2)C3=O)cc1Br (centres undefined)	-1	0	2	58*	-4	3
C[C@@H]1CCCCO[C@@H](CN(C)C(=O)Nc2cccc3ccccc23)[C@H](C)CN([C@H](C)CO)C(=O)c2cc(NC(=O)c3ccccc3)ccc2O1	-2	/	-2	45	-4	3
O=C1CSC(c2ccccn2)N1c1ccc(Br)cc1 (centres undefined)	-2	/	/	43*	-18	8
O=C(Nc1cccnc1)c1ccc(CSc2ccccc2)cc1	2	0	/	9	-6	-3
COc1ccc(S(=O)(=O)N(C)C[C@H]2Oc3cc(C4=CCCC4)ccc3S(=O)(=O)N([C@@H](C)CO)C[C@H]2C)cc1	-1	0	6	-29	5	0
C[C@@H]1CN([C@H](C)CO)C(=O)c2cc(NC(=O)Nc3ccc4c(c3)OCO4)ccc2O[C@@H]1CN(C)Cc1ccccc1	12	0	-13	-6	8	0
Cc1ccc(S(=O)(=O)Nc2ccc3c(c2)C(=O)N([C@H](C)CO)C[C@@H](C)[C@@H](CN(C)C(=O)Nc2c(C)noc2C)OCCCC[C@@H](C)O3)cc1	-1	/	-5	-9	-4	-3
C[C@@H]1CN([C@@H](C)CO)C(=O)c2cc(NC(=O)c3ccccc3)ccc2O[C@@H](C)CCCCO[C@H]1CN(C)CC1CCCCC1	27*	0	0	-13	6	0
O=C(c1ccc(S(=O)(=O)Cc2cc(F)ccc2F)c([N+](=O)[O-])c1)N1CCCC1	-1	-2	-2	76*	-12	-5
CCCC(=O)OCCNc1cc(Sc2nccn2C)c2nonc2c1[N+](=O)[O-]	/	/	/	162*	/	/
O=S(=O)(Nc1cccnc1)c1ccc(F)cc1	-5	/	-1	16	-10	0
CCCCc1c(-c2ccccc2OC)ncn1Cc1ccccc1C	10	0	/	186*	-2	-57
CCn1c(=N)n(CC(=O)C(C)(C)C)c2ccccc21	12	/	-9	18	-17	-23*
CCOc1ccccc1NC(=O)Cn1c(-c2ccc(Cl)cc2)noc1=O	0	3	-10	-14	-9	-12
COc1cc([N+](=O)[O-])ccc1NC(=S)NNC(=O)CCC(=O)Nc1ccccc1Cl	-1	0	-4	14	-14	-17*
O=C(Nc1cccc(C(=O)O)c1)/C(=C\c1ccccc1)NC(=O)c1ccccc1	-2	/	3	19	0	-26

Compound activity from PubChem BioAssay.
